The record followed here is ChEMBL document CHEMBL1255569, “Synthesis of ester prodrugs of 9-(S)-[3-hydroxy-2-(phosphonomethoxy)propyl]-2,6-diaminopurine (HPMPDAP) as anti-poxvirus agents” (J Med Chem, 2010).

Data set [1] is described as follows: Cytotoxicity against HEL. It counts as cell-based. The note with it: human, HEL cells. Put shortly:
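HEL cells were seeded at 5 × 10³ cells/well and allowed to proliferate for 24 h, then given medium with graded compound concentrations. After 3 days at 37 °C, cells were counted with a Coulter counter. CC50 (μM) is the concentration halving proliferation relative to untreated controls, estimated from plots of cell number (% of control) against concentration.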

For a further data set, the system named is Human betaherpesvirus 6. Put plainly: Antiviral activity against Human herpesvirus 6 infected in HEL assessed as reduction in virus-induce cytopathicity. It counts as functional, organism-based. On the technique in general: Protection from cytopathic effect is a common read-out in antiviral testing.
Data set [2] can be described thus: Cytotoxicity against human HSB2 cells assessed as change in cell morphology. Type of data set: cell-based, CCRF-HSB-2. In short, it runs like this: (§1)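 Microscopic inspection of cultures exposed to test compounds. MCC is the minimum compound concentration causing a microscopically detectable alteration of cell morphology.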
Data set [3] relates to Human alphaherpesvirus 1. Put plainly: Antiviral activity against HSV1 KOS infected in HEL assessed as reduction in virus-induce cytopathicity. The note with it: Human alphaherpesvirus 1, KOS. It counts as functional, organism-based.
The next data set deals with Vaccinia virus. Put plainly: Antiviral activity against Vaccinia virus infected in HEL assessed as reduction in virus-induce cytopathicity. It counts as functional, organism-based. Conditions: Orthopoxvirus vaccinia.
Data set [4] has as its system Human betaherpesvirus 5. Put plainly: Antiviral activity against Human cytomegalovirus Davis infected in HEL assessed as reduction in virus-induce cytopathicity. It counts as functional, organism-based. The note with it: Human betaherpesvirus 5, Davis.
In data set [5] the test system is Human alphaherpesvirus 3. Put plainly: Antiviral activity against acyclovir-resistant VZV 07/1 infected in HEL assessed as reduction in virus-induce cytopathicity. The note with it: Human alphaherpesvirus 3, 07/1.
The test system of another data set is Human alphaherpesvirus 2. The data set is described as follows: Antiviral activity against […] infected in HEL assessed as reduction in virus-induce cytopathicity. It counts as functional, organism-based. Conditions: Human alphaherpesvirus 2, strain G.
The test system of data set [6] is Human betaherpesvirus 5. Put plainly: Antiviral activity against Human cytomegalovirus AD169 infected in HEL assessed as reduction in virus-induce cytopathicity. Conditions: Human betaherpesvirus 5, AD169. Type of data set: functional, organism-based.
In data set [7] the test system is Human alphaherpesvirus 1. The data set is described as follows: Antiviral activity against acyclovir-resistant HSV1 KOS infected in HEL assessed as reduction in virus-induce cytopathicity. It counts as functional, organism-based. Conditions: Human alphaherpesvirus 1, KOS.
The nature of data set [8]: Cytotoxicity against HEL assessed as change in cell morphology. It counts as cell-based. Conditions: human, HEL cells. Put shortly:
as §1

In data set [9] the test system is Human alphaherpesvirus 3. The data set is described as follows: Antiviral activity against acyclovir-resistant VZV OKA infected in HEL assessed as reduction in virus-induce cytopathicity. The note with it: Human alphaherpesvirus 3, OKA.

`CCCCCCCCCCCCCCCCOCCCOP1(=O)CO[C@@H](Cn2cnc3c(N)nc(N)nc32)CO1` (stereo partly specified) returned a CC50 in [1] of 13700 nM. Further, the EC50 in the data set on Human betaherpesvirus 6 is 160 nM; in the data set on Human alphaherpesvirus 1 [3] it was 31 nM; in the data set on Vaccinia virus it was 11 nM; in the data set on Human betaherpesvirus 5 [4] it was 21 nM; in the data set with Human alphaherpesvirus 3 [5] it was 1.7 nM; in the data set with Human alphaherpesvirus 2, 53 nM. Further, the EC50 in the data set with Human betaherpesvirus 5 [6] is 34 nM; with Human alphaherpesvirus 1 [7] it was 53 nM; in the data set on Human alphaherpesvirus 3 [9] it was 12 nM. Further, the MCC in data set [2] amounted to 8600 nM; in data set [8], 6.9 µM.

In data set [1], `CCCCCCCCCCCCCCCCCCOCCO[P@]1(=O)CO[C@@H](Cn2cnc3c(N)nc(N)nc32)CO1` yielded a CC50 of 129000 nM. For the same molecule, the 50% effective concentration (EC50) was > 42000 nM with Human betaherpesvirus 6; 30 nM in the data set with Human alphaherpesvirus 1 [3]; 52 nM with Vaccinia virus; 3.4 nM in the data set with Human betaherpesvirus 5 [4]; 10 nM in the data set on Human alphaherpesvirus 3 [5]; 37 nM in the data set on Human alphaherpesvirus 2. In addition, the EC50 with Human betaherpesvirus 5 [6] was determined as 15 nM; in the data set with Human alphaherpesvirus 1 [7], 17 nM; in the data set on Human alphaherpesvirus 3 [9], 45 nM. Further, the MCC in [2] worked out at 500 nM; in data set [8] it was 6.7 µM.

Turning to `CCCCCCCCCCCCCCCCCCOCCO[P@@]1(=O)CO[C@@H](Cn2cnc3c(N)nc(N)nc32)CO1`, in [1], it took 15100 nM to reach half-maximal cytotoxicity (CC50). The EC50 was > 42000 nM in the data set on Human betaherpesvirus 6; 13 nM in the data set with Human alphaherpesvirus 1 [3]; 5 nM in the data set with Vaccinia virus; 8 nM with Human betaherpesvirus 5 [4]; 0.7 nM with Human alphaherpesvirus 3 [5]; 11 nM with Human alphaherpesvirus 2. In addition, the results for the EC50 in the data set on Human betaherpesvirus 5 [6], in the data set with Human alphaherpesvirus 1 [7] and with Human alphaherpesvirus 3 [9] were 27 nM, 7 nM and 4.7 nM, respectively. In addition, the MCC in data set [2] is 500 nM; in data set [8] it was 6.7 µM.

In general, CC50 refers to the concentration that lowers cell viability or growth by half. A high value points to better tolerance by the cells. As usually defined, the EC50 is the midpoint of the concentration-response curve.
